Here are results for seven compounds from paper PMC8332596 (Clinical Pharmacokinetics, 2021).

The format of data set [1] is in vivo, human. Particulars: single 5 mg SC; for tmax median of differences (90% CI): Hodges–Lehmann; for tmax: median (range). Put shortly: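 Single SC 5 mg dose given on day 1. Plasma was drawn predose and at 8, 12, 24, 48, 72, 96, 168, 336 and 648 h, then stored at about −70 °C. Drug was immunoprecipitated and quantified by LC–high-resolution MS (HESI, positive ion) over 2.00–500.00 ng/mL. Noncompartmental analysis used actual times, trapezoidal AUClast and log-linear λz. Log AUC/Cmax ratios versus control came from ANOVA with 90% CI; tmax by Hodges–Lehmann.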

Data set [2] in a line: Safety and tolerability after a single subcutaneous dose of tirzepatide 5 mg. Type of data set: in vivo, human. To be noted: single 5 mg SC. Put shortly:
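Open-label phase I single-dose study in adults aged 18–85 y with BMI 19.0–40.0 kg/m2, grouped by MDRD eGFR. ESRD subjects were dialysed on high-flux polysulfone membranes. AEs were recorded at screening and on days 1, 2, 3, 4, 5, 8, 15 and ≥28. Glucose was checked predose, at 12–336 h and on day ≥28, with hypoglycaemia defined per ADA guidance. ISRs were assessed to 48 h. Labs (incl. amylase/lipase), vitals and ECGs were taken at set visits.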

The conditions of data set [3]: dose range 0.5 to 15 mg, single-dose levels and steady state; cited from earlier work.
Data set [4] is described as follows: Immunogenicity: antidrug antibodies in serum. Format: in vivo, human. Particulars: single 5 mg SC, maximum of 30 days of ADA monitoring postdose.
For data set [5] the following is noted: cited from earlier work.
For data set [6] the following is noted: once-weekly dulaglutide 1.5 mg; patients with T2D; cited from earlier work.
[7] abbreviates: moderate renal impairment, N = 8.
Where [8] appears, read: mild-to-moderate renal impairment.

Like-named read-outs stand apart in the source and are kept apart here.

For orientation: half-life means the time in which the quantity being followed falls by half. In data set [1] (human, plasma, sc, 5 mg, t½, ESRD, n = 8, geometric mean (range)), `CC[C@H](C)[C@H](NC(=O)[C@H](CC(C)C)NC(=O)[C@H](Cc1c[nH]c2ccccc12)NC(=O)[C@H](CCC(N)=O)NC(=O)[C@@H](NC(=O)[C@H](Cc1ccccc1)NC(=O)[C@H](C)NC(=O)[C@H](CCCCNC(=O)COCCOCCNC(=O)COCCOCCNC(=O)CC[C@H](NC(=O)CCCCCCCCCCCCCCCCCCC(=O)O)C(=O)O)NC(=O)[C@H](CCC(N)=O)NC(=O)[C@H](C)NC(=O)[C@@H](NC(=O)[C@H](CCCCN)NC(=O)[C@H](CC(=O)O)NC(=O)[C@H](CC(C)C)NC(=O)C(C)(C)NC(=O)[C@@H](NC(=O)[C@H](CO)NC(=O)[C@H](Cc1ccc(O)cc1)NC(=O)[C@H](CC(=O)O)NC(=O)[C@H](CO)NC(=O)[C@@H](NC(=O)[C@H](Cc1ccccc1)NC(=O)[C@@H](NC(=O)CNC(=O)[C@H](CCC(=O)O)NC(=O)C(C)(C)NC(=O)[C@@H](N)Cc1ccc(O)cc1)[C@@H](C)O)[C@@H](C)O)[C@@H](C)CC)[C@@H](C)CC)C(C)C)C(=O)N[C@@H](C)C(=O)NCC(=O)NCC(=O)N1CCC[C@H]1C(=O)N[C@@H](CO)C(=O)N[C@@H](CO)C(=O)NCC(=O)N[C@@H](C)C(=O)N1CCC[C@H]1C(=O)N1CCC[C@H]1C(=O)N1CCC[C@H]1C(=O)N[C@@H](CO)C(N)=O` [tirzepatide] gave a half-life of 151 h. Also, in data set [1] (ESRD vs normal renal function), the “tmax median of differences (90% CI)” value came out at 0.00 h. In addition, the tmax in data set [1] (ESRD, n = 8) is on record as 48.00 (24.00–96.00) h. In data set [1] (linear regression, eGFR as continuous variable), the “relationship between exposure (Cmax, AUClast, AUC∞) and MDRD eGFR” value is given as “did not show a relationship”. The “higher AUClast versus control” value in data set [1] (mild renal impairment group classified by CLCR (Cockcroft–Gault)) came out at 23%. Besides, the “tmax median of differences (90% CI)” value in data set [1] (mild renal impairment vs normal renal function) is 0.00 h. Further, the t½ in data set [1] (mild renal impairment, n = 8, geometric mean (range)) is recorded as 121 (94.6–138) h. Further, the tmax in data set [1] (mild renal impairment, n = 8) is 48.00 (12.00–96.00) h. For the same compound, in data set [1] (moderate renal impairment group), the “increase in AUCs versus normal renal function” value is 25–29%. For the same compound, the “geometric mean AUClast higher than control group” value in data set [1] (moderate renal impairment vs control, 90% CI 1.04–1.52) is 25%. The “geometric mean AUC∞ higher than control group” value in data set [1] (moderate renal impairment vs control, 90% CI 1.07–1.56) was 29%. Further, the “number of subjects with AEs related to tirzepatide” value (“number of subjects with AEs related” below) in data set [2] (ESRD group (37.5%)) is 3. Also, in data set [2] (ESRD, N = 8), the Abdominal distention is listed as 0 (0.0) n (%), the Back pain is on record as 0 (0.0) n (%), the Deaths is given as 0 (0.0) n (%) and the Diarrhea is given as 0 (0.0) n (%). Besides, in data set [2] (ESRD, N = 8), the Headache is 0 (0.0) n (%), the Nausea is on record as 1 (12.5) n (%), the “Serious AEs” value is recorded as 0 (0.0) n (%) and the “Treatment-emergent AEs” value was 3 (37.5) n (%). In data set [2] (ESRD, N = 8), the Vomiting is 2 (25.0) n (%). Besides, in data set [2] (all groups), the “alterations in laboratory, vital signs values, ECGs, or blood glucose monitoring” value is “no clinically significant alterations” and the severe hypoglycemic events result is reported as “no severe hypoglycemic events”. In addition, the “discontinuations due to AEs, serious AEs, deaths” value in data set [2] (all groups, 45 subjects) is recorded as “No discontinuations due to AEs, serious AEs, or deaths”. Moreover, the tolerability result in data set [2] (all treatment groups) was “well-tolerated”. Further, the “injection-site reactions (ISRs)” value in data set [2] (assessed predose and 0, 6, 12, 24, 48 h postdose) is “No ISRs were reported”. In data set [2] (control group (7.1%)), the “number of subjects with AEs related” value was found to be 1. For the same compound, the “number of subjects with AEs related” value in data set [2] (mild renal impairment group (37.5%)) stood at 3. In data set [2] (mild renal impairment, N = 8), the Abdominal distention is recorded as 0 (0.0) n (%), the Back pain is listed as 1 (12.5) n (%), the Deaths was 0 (0.0) n (%) and the Diarrhea was 1 (12.5) n (%). Further, in data set [2] (mild renal impairment, N = 8), the Headache was 0 (0.0) n (%), the Nausea is recorded as 1 (12.5) n (%), the “Serious AEs” value is given as 0 (0.0) n (%) and the “Treatment-emergent AEs” value is 3 (37.5) n (%). In data set [2] (mild renal impairment, N = 8), the Vomiting is recorded as 0 (0.0) n (%). In data set [2] (moderate renal impairment group (37.5%)), the “number of subjects with AEs related” value is 3. Further, in data set [2] (setting [7]), the Abdominal distention is on record as 1 (12.5) n (%), the Back pain is listed as 1 (12.5) n (%), the Deaths is reported as 0 (0.0) n (%) and the Diarrhea was 1 (12.5) n (%). In data set [2] (setting [7]), the Headache is given as 0 (0.0) n (%), the Nausea was 0 (0.0) n (%), the “Serious AEs” value was 0 (0.0) n (%) and the “Treatment-emergent AEs” value is on record as 3 (37.5) n (%). Also, the Vomiting in data set [2] (setting [7]) was 0 (0.0) n (%). In data set [2] (normal renal function, N = 14), the Abdominal distention is 0 (0.0) n (%), the Back pain is 0 (0.0) n (%), the Deaths was 0 (0.0) n (%) and the Diarrhea is 0 (0.0) n (%). In data set [2] (normal renal function, N = 14), the Headache is 1 (7.1) n (%), the Nausea is 0 (0.0) n (%), the “Serious AEs” value was 0 (0.0) n (%) and the “Treatment-emergent AEs” value is 1 (7.1) n (%). For the same compound, the Vomiting in data set [2] (normal renal function, N = 14) is reported as 0 (0.0) n (%). In addition, the “treatment-related AEs” value in data set [2] (severe renal impairment group) was “No treatment-related AEs were reported”. In addition, in data set [2] (severe renal impairment, N = 7), the Abdominal distention was 0 (0.0) n (%), the Back pain is 0 (0.0) n (%), the Deaths is 0 (0.0) n (%) and the Diarrhea is reported as 0 (0.0) n (%). Besides, in data set [2] (severe renal impairment, N = 7), the Headache is 0 (0.0) n (%), the Nausea is recorded as 0 (0.0) n (%), the “Serious AEs” value was 0 (0.0) n (%) and the “Treatment-emergent AEs” value is listed as 0 (0.0) n (%). Further, the Vomiting in data set [2] (severe renal impairment, N = 7) is on record as 0 (0.0) n (%). Further, in data set [3], the “dose dependence of PK” value is “linear and dose-proportional”. The “treatment-emergent antidrug antibodies (ADAs)” value in data set [4] is “No treatment-emergent ADAs were detected”.

albiglutide: the “PK versus subjects with normal renal function” value in data set [5] (setting [8]) is “not significantly altered”.

For the compound dulaglutide, in data set [5], the “influence of the extent of renal impairment on PK” value was “not influenced”. In data set [6], the HbA1c reduction was at most 1.1% and the body weight reduction is at most 2.7 kg.

Turning to exenatide, in data set [5] (subcutaneous, mild-to-moderate renal impairment), the “PK changes versus subjects with normal renal function” value is recorded as “clinically acceptable”.

On to liraglutide, for which, in data set [5] (setting [8]), the “PK versus subjects with normal renal function” value is “not significantly altered”.

Turning to lixisenatide, the “differences in PK versus subjects with normal renal function” value in data set [5] (setting [8]) is on record as “no significant differences”. For the same compound, the drug exposure result in data set [5] (severe renal impairment) was “may be increased”.

As to semaglutide, the “impact of renal impairment on plasma PK” value in data set [5] (oral) was “lack of impact”.
